# Source: PubChem BioAssay
# UPR CHOP act – activators of apoptotic arm of unfolded protein response (CHOP). CHO-CHOP luciferase reporter, UPR activation, luminescence; percent of tunicamycin response over DMSO baseline. 330,000 tested, 0.34% active. activation, % at 10 µM;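 active = at 10 µM dose, activation of 40% or more, normalized to positive control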;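 also: 100% = tunicamycin at 10 µg/mL and 0% = DMSO alone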
#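 Assay system: CHO-CHOP cells, stable luciferase reporter of PERK-eIF2a-CHOP signalling / Buffer or medium: F12 plus 10% serum / Compound dosing: one dose, 10 µM in 0.5% DMSO / Times: 6 h compound treatment, 37 °C / Technique: luciferase luminescence / Read-out: % reporter activation, DMSO baseline versus tunicamycin full activation / Benchmarks: tunicamycin and DMSO controls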
# Lipid droplet – hepatic lipid droplet formation modulation. AML12 mouse hepatocytes, oleate lipid droplets, BODIPY imaging. inhibition, % at 6.5 µM. 240,000 tested, 0.4% active. AID 1656;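 active = lipid droplet intensity inhibited by at least 50%, with more than 500 cells counted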
#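 Technique: fluorescence imaging, 20x objective, two fields per well / Assay system: AML12 hepatocytes (mouse) / Measure: % inhibition of lipid droplet signal / Doses: 6.5 µM single-point dosing / Incubation: overnight exposure / Reagent: 100 µM oleic acid challenge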
# UPR XBP1 act – activators of adaptive arm of unfolded protein response (XBP1). CHO-XBP1 luciferase reporter, IRE1-XBP1 UPR activation, luminescence; percent of tunicamycin response, DMSO as zero. activation, % at 20 µM. 330,000 tested, 0.33% active. AID 463104;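 active = versus positive control, 20 µM dose yields 30% or more activation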;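 also: 100% = tunicamycin at 10 µg/mL and 0% = DMSO only wells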
#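 Material: CHO cell line with stable XBP1 luciferase reporter; buffer or medium: F12 medium containing 10% fetal bovine serum; compound: single point, 20 µM final compound, 1% DMSO; incubation: 6 h treatment, 37 °C; measured by: glow luminescence from Steady-Glo reagent; evaluation: activation, % of tunicamycin; control set: tunicamycin high, DMSO low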
# TMEM16A act – activates or potentiates the mouse TMEM16A chloride channel. HEK293 TMEM16A/YFP-H148Q/I152L, iodide quench fluorescence; active compounds read low. B-score at 10 µM. 340,000 tested, 0.3% active. AID 623877;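 active = fluorescence-ratio B-score plate-corrected deviation score at least 3 library SD below zero, with starting fluorescence score within 5 deviations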;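 also: channel opened by trigger with iodide after compound preincubation; score built on the fluorescence ratio of max minus min over baseline; more negative score means more quench and so TMEM16A activation or potentiation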
# Target sequence (Q8BHY3 whole entry, looked up): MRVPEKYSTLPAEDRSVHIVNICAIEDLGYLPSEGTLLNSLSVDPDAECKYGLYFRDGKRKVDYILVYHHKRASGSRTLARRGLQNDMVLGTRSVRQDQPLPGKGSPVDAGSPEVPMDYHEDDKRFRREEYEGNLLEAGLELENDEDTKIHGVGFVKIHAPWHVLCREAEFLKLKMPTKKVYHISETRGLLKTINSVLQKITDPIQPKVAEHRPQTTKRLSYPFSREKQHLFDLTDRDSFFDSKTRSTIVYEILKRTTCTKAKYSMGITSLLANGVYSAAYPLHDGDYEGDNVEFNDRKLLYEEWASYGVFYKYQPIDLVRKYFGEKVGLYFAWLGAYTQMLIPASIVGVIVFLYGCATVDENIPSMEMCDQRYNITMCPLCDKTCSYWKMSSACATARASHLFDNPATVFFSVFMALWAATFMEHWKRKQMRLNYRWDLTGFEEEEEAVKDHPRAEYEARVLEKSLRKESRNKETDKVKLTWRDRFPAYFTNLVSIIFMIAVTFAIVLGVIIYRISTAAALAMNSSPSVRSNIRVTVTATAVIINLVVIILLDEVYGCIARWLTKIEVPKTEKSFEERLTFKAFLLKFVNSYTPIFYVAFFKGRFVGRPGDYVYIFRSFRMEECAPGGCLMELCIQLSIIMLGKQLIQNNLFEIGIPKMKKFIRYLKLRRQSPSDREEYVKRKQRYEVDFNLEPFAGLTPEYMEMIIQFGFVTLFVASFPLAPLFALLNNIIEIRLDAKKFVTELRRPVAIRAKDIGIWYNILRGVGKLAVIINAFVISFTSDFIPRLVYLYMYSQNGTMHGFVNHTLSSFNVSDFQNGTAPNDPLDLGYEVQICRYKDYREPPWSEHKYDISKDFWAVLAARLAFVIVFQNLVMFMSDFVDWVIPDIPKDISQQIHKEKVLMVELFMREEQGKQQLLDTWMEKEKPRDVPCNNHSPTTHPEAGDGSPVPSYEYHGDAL
# TMEM16A inh – inhibitors of mouse TMEM16A calcium-activated chloride channel | HEK293 TMEM16A/YFP iodide influx fluorescence, ionomycin | normalized B-score (activity score, 25-100; higher = stronger inhibition) at 10 µM | 310,000 tested, 1.2% active | AID 588511;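 active = ratio plate-corrected score three or more library SD toward inhibition, starting fluorescence score within five deviations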;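 also: score derived from kinetic fluorescence span divided by baseline fluorescence per well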
# CHOP inh – blocks CHOP induction under ER stress; CHO-K1 CHOP-promoter luciferase, tunicamycin-induced, 15-18 h; inhibition, % at 10 µM; 220,000 tested, 3.8% active; AID 2732;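 active = compounds that reduced the stress-induced luciferase reporter signal by more than about 70% of percent inhibition, limit read from the data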;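 also: 0% = tunicamycin plus vehicle and 100% = wells without tunicamycin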
# CHOP inh conf – confirmation of CHOP induction inhibitors; inhibition, % at 10 µM; shares compounds with CHOP inh; AID 504437; 2,100 tested, 45% active; CHO-CHOP promoter luciferase reporter, tunicamycin-induced, luminescence;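 active = mean of three repeat readings of reporter signal inhibition above a set limit, cut at about 70% in these data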;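 also: 0% = tunicamycin plus vehicle and 100% = wells lacking tunicamycin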
# Starred values were filed as active, the others as inactive; i = inactive; / = not tested or not shown. Most compounds without a hit are left out; they make up all but 4.2% or so of the library.
SMILES,UPR CHOP act,Lipid droplet,UPR XBP1 act,TMEM16A act,TMEM16A inh,CHOP inh,CHOP inh conf
COc1ccccc1-c1cc(C(F)(F)F)nc(S(=O)(=O)CCCC(=O)NC(C)C)n1,20.6,/,-6.6,i,i,112.3*,117.2*
Cc1cc(-c2[nH]nc3c2C(c2ccc(Cl)cc2)C(C#N)=C(N)O3)c(C)s1 (stereo not given),-0.5,-3.7,-3.3,i,i,103.3*,104.1*
Cc1nn(-c2ccccc2)c2sc(C(=O)N3CCc4ccccc4C3)cc12,/,/,/,i,/,2.9,/
O=C(COc1ccc2ccc(=O)oc2c1)NCCCn1ccnc1,1.3,-31.1,-3.1,i,i,/,/
COCCNc1oc(/C=C/c2ccc(F)cc2)nc1S(=O)(=O)c1ccccc1,2.5,0.0,0.2,i,i,/,/
CCOC(=O)C1=C(C)N=c2s/c(=C/c3ccc(OCC(=O)O)cc3)c(=O)n2C1c1ccc(SC)cc1 (stereo not given),-0.1,-3.1,-2.2,i,i,/,/
CCCOc1c(Cl)cc(/C=N/O)cc1OCC,-0.7,1.8,-0.1,i,i,101.8*,-20.7
Brc1ccc(C2Nc3cccc4cccc(c34)N2)s1,/,-64.4,/,i,i,104.4*,2.8
O=c1c2c(-c3ccccc3)csc2nc2c3ccccc3c(NCCN3CCOCC3)nn12,/,-13.9,/,i,/,105.8*,-23.5
Cc1ccc(CC(=O)Nc2ccncc2)cc1,0.6,-31.0,-3.0,i,i,22.9,/
N#C/C(=C\c1ccc(OC(=O)c2ccc(Cl)s2)cc1)c1nc2ccccc2[nH]1,9.5,5.5,17.8,i,i,107.3*,33.6
CCc1ccc(NC(=O)CCS(=O)(=O)c2ccc(Cl)cc2)cc1,2.6,-0.8,-4.3,i,i,/,/
Nc1cc2c(cc1Cl)-c1ccccc1C2=NO,/,/,/,i,/,/,/
CS(=O)(=O)N1CCCC(C(=O)Nc2ccccc2)C1 (stereo not given),-1.2,10.9,-3.0,i,i,/,/
COc1ccc(S(=O)(=O)N2CCCOC2CNC(=O)C(=O)NCc2ccccc2F)cc1C (stereo not given),-2.2,-1.2,-4.0,i,i,/,/
Cc1[nH]c2ccccc2c1/C=N/NC(=O)C1CC1(c1ccccc1)c1ccccc1 (stereo not given),2.3,34.9,4.8,i,i,106.1*,100.9*
CCOc1cc(S(=O)(=O)Nc2cc(C)cc(C)c2)ccc1Cl,-0.5,18.7,-1.3,i,i,105.6*,116.7*
O=C(c1ccccc1)c1cc(Cl)ccc1N1C(=O)C=CC1=O,/,13.5,/,i,/,105.7*,-10.3
CCCCCCCCCCCCC/C=C/C(O)C(N)CO (stereo not given),/,/,/,/,/,-11.2,/
O=c1cc(N2CCC3(CC2)OCCO3)[nH]c(=O)n1C1CCCCC1,0.7,/,3.0,i,i,-22.5,/
O=C(NCc1nc(-c2ccc(C(F)(F)F)cc2)no1)Nc1cc(Cl)cc(Cl)c1,2.2,-5.1,0.5,i,i,102.0*,109.3*
CCC(Oc1ccc(C)c(C)c1)C(=O)N1CCCN(C)CC1 (stereo not given),0.3,-14.0,-4.8,i,i,/,/
Cc1ccc(C2(c3ccc(C)cc3)CC2C(=O)Nc2ccc([N+](=O)[O-])cc2O)cc1 (stereo not given),18.3,/,4.1,i,100*,107.1*,77.7*
O=C(CCc1nc2ccccc2c(=O)[nH]1)NNC(=O)COc1ccc(Br)cc1,-0.5,/,-1.8,i,i,/,/
O=C(Nc1ccc(Oc2c(F)c(F)c(F)c(F)c2F)cc1)OC1CCN2Cc3ccccc3N=C12 (stereo not given),5.5,-6.1,9.1,i,i,100.2*,125.4*
SMILES,UPR CHOP act,Lipid droplet,UPR XBP1 act,TMEM16A act,TMEM16A inh,CHOP inh,CHOP inh conf
O=c1c(Br)c(Br)cnn1-c1ccccc1,/,46.2,/,i,/,106.0*,118.0*
CCN=C1S/C(=C\c2cc(OCC)c(O)cc2Br)C(=O)N1CC,/,-19.8,/,i,i,108.5*,37.4
Cc1ccc(-c2[nH]ncc2/C=N/n2c(COc3ccccc3C)nc3ccccc3c2=O)cc1,22.7,-16.2,19.6,i,i,100.1*,4.5
CC(=O)C(/C=N/c1cc(-c2ccc(C)cc2)nn1-c1ccccc1)=C(\C)O,10.2,0.3,3.1,i,i,-8.5,/
Cc1ccc(CSCC(=O)Nc2ccccc2C(=O)O)cc1,2.6,-3.9,-3.8,i,i,/,/
COc1ccccc1-c1cc(C(F)(F)F)nc(S(=O)(=O)CCCC(=O)Nc2cccnc2Cl)n1,/,2.5,/,i,/,107.6*,120.6*
O=C(CSc1nc(-c2ccccc2)c(-c2ccccc2)[nH]1)Nc1ccc2c(c1)OCO2,-0.3,12.1,-0.2,i,i,102.3*,18.6
O=C(Nc1ccccc1)Nc1cc(Cl)cc(Cl)c1,3.2,10.9,0.4,i,i,111.5*,67.9
CCCc1cc(=O)[nH]c(Nc2ccc(N3CCCCC3)cc2)n1,-2.6,-13.6,-1.1,i,i,106.6*,94.1*
c1ccc(Oc2cc(-c3ccccc3)nc(-c3ccccc3)n2)cc1,2.0,-9.7,-1.1,i,i,5.8,/
O=C(Nc1ccccc1)C(=O)Nc1ccc2c(c1)N(C(=O)C1CC1)CCC2,-0.5,/,0.8,i,i,/,/
CN1CCN(/C=N/c2sc3c(c2C#N)CCCCC3)CC1,5.4,/,5.4,i,i,-5.6,/
CCn1cnc2cc(NC(=O)c3ccc(C)cc3)ccc21,3.1,9.4,-1.5,i,i,/,/
COc1cccc(OCCSc2nc(C)c(Cc3ccccc3)c(=O)[nH]2)c1,-0.5,11.7,-4.6,i,i,99.2*,-76.1
O=S(=O)(/N=S1/CC=CCN1S(=O)(=O)c1ccccc1)c1ccccc1 (stereo not given),-1.0,-8.4,0.6,i,i,103.5*,5.8
COc1ccc2[nH]c3c(c2c1)CCN1C(=O)C(CC(=O)NC(C)(C)C)C[C@H](C(=O)N(C(C)C)C(C)C)[C@@]31C (stereo not given in full),2.6,/,1.3,/,/,/,/
O=C(Cc1ccccc1)Nc1ccc(S(=O)(=O)N2CCOCC2)cc1,0.5,2.3,5.6,i,i,/,/
Cc1oc(-c2ccc(Cl)cc2)nc1CN1CCCC(C(=O)NC2CC2)C1 (stereo not given),-2.4,0.0,0.2,i,i,/,/
COc1ccc(Cl)cc1C(=O)Nc1ccc(NC(C)=O)cc1,-2.3,20.4,0.7,i,i,-2.7,/
O=C(Cc1ccc(Cl)c(Cl)c1)Nc1ccc2[nH]c(=O)[nH]c2c1,-0.5,-8.7,0.0,i,i,98.4*,5.5
C/C(=N\OCc1cccc(C(=O)O)c1)c1ccc(Cl)cc1,-7.8,-3.2,-8.8,i,i,96.3*,111.4*
